The text below walks through data of ChEMBL document CHEMBL3861974, “Discovery of a Selective Aurora A Kinase Inhibitor by Virtual Screening” (J Med Chem, 2016).

Assay [1] deals with Aurora kinase B/Inner centromere protein (Homo sapiens, UniProt Q96GD4). The experiment in a line: Inhibition of Aurora-B/INCENP (unknown origin) using biotinylated STK2 substrate incubated for 30 mins by HTRF assay. The format is protein-complex assay. An outline of the steps:
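Biochemical kinase inhibition was read by HTRF with 20 µM ATP. Aurora B was assayed as its complex with the activator INCENP. For Aurora A, IC50 curves were recorded at different TPX2 concentrations.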
In general terms: In TR-FRET formats the signal depends on donor and acceptor labels being close together.

For a further assay, the species on record is Homo sapiens. The experiment in a line: Selectivity index, ratio of IC50 for Aurora-B/INCENP (unknown origin) to IC50 for His-tagged human Aurora A kinase ([…] residues) expressed in Escherichia coli BL21 (DE3) Rosetta cells.
Assay [2] deals with T1, Aurora kinase A (Homo sapiens, UniProt O14965).
T1 sequence (O14965 whole entry): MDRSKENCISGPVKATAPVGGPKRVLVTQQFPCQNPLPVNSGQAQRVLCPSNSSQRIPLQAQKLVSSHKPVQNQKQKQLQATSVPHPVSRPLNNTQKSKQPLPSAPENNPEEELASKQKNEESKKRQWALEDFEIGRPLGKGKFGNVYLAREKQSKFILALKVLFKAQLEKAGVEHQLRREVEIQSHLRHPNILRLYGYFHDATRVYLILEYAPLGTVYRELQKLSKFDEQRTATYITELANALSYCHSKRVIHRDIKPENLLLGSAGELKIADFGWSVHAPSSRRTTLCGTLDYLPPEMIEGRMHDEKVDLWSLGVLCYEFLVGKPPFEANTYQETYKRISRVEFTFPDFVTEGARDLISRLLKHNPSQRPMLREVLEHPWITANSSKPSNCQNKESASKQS
The experiment in a line: Inhibition of His-tagged human Aurora A kinase ([…] residues) expressed in Escherichia coli BL21 (DE3) Rosetta cells using biotinylated STK2 substrate incubated for 30 mins by HTRF assay.

The target of assay [3] is T1, Aurora kinase A. The experiment in a line: Inhibition of Aurora A kinase autophosphorylation at Thr288 in human HeLa Kyoto cells incubated for 20 hrs. The assay is classed as cell-based.
For another assay, the system named is HeLa Kyoto. The experiment in a line: Increase in mitotic index in human HeLa Kyoto cells incubated for 20 hrs. The assay is classed as functional, cell-based. An outline of the steps:
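HeLa Kyoto cells were incubated overnight with compound, and the fraction of mitotic cells was scored. The experiment was repeated twice; mean ± SD.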

In assay [4] the target is T2, Aurora kinase B (Homo sapiens, UniProt Q96GD4). The conditions noted are these: HeLa Kyoto, 2.5 uM.
For assay [5], the target named is T2, Aurora kinase B. The conditions noted are these: HeLa Kyoto, 2.5 uM. This is another data set of the same source.

SMILES strings stand for the structures. Activity calls are given as the source filed them. The calls are words filed in the database; no cut-off is given here.

Chain of Aurora kinase B/Inner centromere protein (Q96GD4 whole entry): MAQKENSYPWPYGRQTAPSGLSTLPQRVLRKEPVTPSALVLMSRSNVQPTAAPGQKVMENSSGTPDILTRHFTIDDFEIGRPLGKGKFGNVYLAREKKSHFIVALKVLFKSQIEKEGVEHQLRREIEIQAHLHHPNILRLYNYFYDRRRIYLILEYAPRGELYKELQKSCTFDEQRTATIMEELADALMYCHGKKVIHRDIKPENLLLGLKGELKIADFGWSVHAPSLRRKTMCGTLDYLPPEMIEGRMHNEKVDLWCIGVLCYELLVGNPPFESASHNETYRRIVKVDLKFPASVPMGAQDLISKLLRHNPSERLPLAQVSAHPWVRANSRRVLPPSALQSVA
Chain of Aurora kinase B/Inner centromere protein (Q9NQS7 whole entry, further chain): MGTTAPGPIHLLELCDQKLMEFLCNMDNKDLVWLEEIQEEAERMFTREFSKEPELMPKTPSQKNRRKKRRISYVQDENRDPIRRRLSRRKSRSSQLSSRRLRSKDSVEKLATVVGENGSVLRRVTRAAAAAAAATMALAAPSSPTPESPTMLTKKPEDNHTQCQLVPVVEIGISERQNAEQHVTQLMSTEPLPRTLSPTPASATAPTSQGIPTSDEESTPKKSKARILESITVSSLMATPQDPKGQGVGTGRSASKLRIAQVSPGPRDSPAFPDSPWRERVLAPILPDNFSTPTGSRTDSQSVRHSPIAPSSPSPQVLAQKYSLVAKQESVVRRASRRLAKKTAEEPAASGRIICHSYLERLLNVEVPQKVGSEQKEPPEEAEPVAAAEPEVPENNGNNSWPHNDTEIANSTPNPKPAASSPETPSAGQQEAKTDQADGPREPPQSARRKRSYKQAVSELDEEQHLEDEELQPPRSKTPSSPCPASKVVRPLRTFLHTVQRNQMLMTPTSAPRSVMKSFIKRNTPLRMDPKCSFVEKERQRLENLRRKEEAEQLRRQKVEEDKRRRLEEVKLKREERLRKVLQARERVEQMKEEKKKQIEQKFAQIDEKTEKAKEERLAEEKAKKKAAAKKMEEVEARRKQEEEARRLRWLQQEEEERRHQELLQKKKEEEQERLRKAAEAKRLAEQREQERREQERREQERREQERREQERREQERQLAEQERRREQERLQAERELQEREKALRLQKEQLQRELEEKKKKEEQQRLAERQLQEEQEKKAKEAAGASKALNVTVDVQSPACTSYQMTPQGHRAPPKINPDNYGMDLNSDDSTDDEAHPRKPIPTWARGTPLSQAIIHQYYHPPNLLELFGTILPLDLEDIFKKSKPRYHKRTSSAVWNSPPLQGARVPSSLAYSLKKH
T2 sequence (Q96GD4 whole entry): as the sequence (Q96GD4 whole entry) above

Take `CCc1ccc(/N=C2\S/C(=C\c3ccnc(NC(=O)CC(=O)O)c3)C(=O)N2C)cc1`: the IC50 in assay [1] is 2700 nM; on Aurora kinase A [2], 6 nM. The Ratio IC50 in the assay listed under Homo sapiens was 450.
Turning to `O=c1[nH]c2ccccc2n1-c1nc2ccccc2[nH]1`, the IC50 on Aurora kinase A [2] was 6500 to 7000 nM.
Still for that read-out and setting: the same measure for `O=c1[nH]c2ccccc2n1-c1nc2cc(C(F)(F)F)ccc2[nH]1`: greater than 70000 nM.
With `CCc1ccc(/N=C2\S/C(=C\c3ccnc(N)c3)C(=O)N2C)cc1`, the results for the half-maximal inhibitory concentration (IC50) (in assay [1]; against Aurora kinase A [2]) were 23000 nM and 190 nM, respectively. The Ratio IC50 in the assay listed under Homo sapiens is 121.
Regarding `CNC(=O)c1ccc2c(c1)[nH]c(=O)n2-c1nc2ccccc2[nH]1`, the IC50 at Aurora kinase A [2] is greater than 50000 nM.
Still for that read-out and setting: the same measure for `CCc1ccc(/N=C2\S/C(=C\c3ccncc3)C(=O)N2CCOC)cc1`: 480 nM; for `CN1C(=O)/C(=C/c2ccncc2)S/C1=N\c1ccc(C(C)(C)C)cc1`: 1600 nM.
On Aurora kinase A [2], `O=c1[nH]c2ccc(Cl)cc2n1-c1nc2ccccc2[nH]1` had an IC50 of 23000 nM.
Molecule `O=c1[nH]c2c(O)cccc2n1-c1nc2ccccc2[nH]1` displayed an IC50 on Aurora kinase A [2] of 21000 nM.
The molecule `O=C(O)c1ccc2c(c1)[nH]c(=O)n2-c1nc2ccccc2[nH]1` gave a 50% inhibitory concentration (IC50) against Aurora kinase A [2] of 3500 nM.
Still for that read-out and setting: then `CCc1ccc(/N=C2/SC3(CC3c3ccnc(N)c3)C(=O)N2C)cc1` (racemic), with greater than 200000 nM; and `CCc1ccc(/N=C2\SC(Cc3ccnc(N)c3)C(=O)N2C)cc1` (racemic), with 1290 nM.
As to `CCc1ccc(/N=C2\S/C(=C\c3ccnc(Nc4ccc(CO)cc4)c3)C(=O)N2C)cc1`, the IC50 was 2600 nM in assay [1] and 130 nM at Aurora kinase A [2]. Further, in the assay filed under Homo sapiens, the Ratio IC50 came to 20.
The molecule `O=c1[nH]c2ccccc2n1-c1nc2cc(Br)ccc2[nH]1` displayed an IC50 against Aurora kinase A [2] of 9000 nM.
On Aurora kinase A [2], `Cc1cccc2[nH]c(-n3c(=O)[nH]c4ccccc43)nc12` showed an IC50 of 14000 nM.
Same read-out and setting: the same measure for `CCCCc1ccc(/N=C2\S/C(=C\c3ccncc3)C(=O)N2C)cc1`: 3300 nM.
On Aurora kinase A [2], `CC(C)c1ccc(/N=C2\S/C(=C\c3ccncc3)C(=O)N2C)cc1` yielded an IC50 of 780 nM.
Same read-out and setting: the same measure for `CCc1ccc(/N=C2\S/C(=C\c3ccncc3)C(=O)N2CC2CCCCC2)cc1`: greater than 200000 nM; for `CCCc1ccc(/N=C2\S/C(=C\c3ccncc3)C(=O)N2C)cc1`: 1900 nM.
In the case of `Cc1ccc(/N=C2\S/C(=C\c3ccncc3)C(=O)N2C)cc1C`, on Aurora kinase A [2], it took 2000 nM to reach half-maximal inhibition (IC50).
The same measure, in the same setting: then `CCc1ccc(/N=C2\S/C(=C\c3ccnc(Nc4ccccc4)c3)C(=O)N2C)cc1`, with 600 nM; and `O=C(O)c1ccc2[nH]c(=O)n(-c3nc4ccccc4[nH]3)c2c1`, with 3500 nM.
On the same count and under the same terms, then `CCc1ccc(/N=C2/NC(=O)/C(=C/c3ccncc3)S2)cc1`, with 430 nM.
The same measure, in the same setting: the same measure for `CN1C(=O)/C(=C/c2ccncc2)S/C1=N\c1ccccc1`: 9000 nM; for `CN1C(=O)/C(=C/c2ccncc2)S/C1=N\c1ccc(Br)cc1`: 300 nM.
Consider `CCc1ccc(/N=C2\SC(Cc3ccnc(Nc4ccc(C(=O)O)cn4)c3)C(=O)N2C)cc1` (racemic), for which the IC50 at Aurora kinase A [3] and at Aurora kinase A [2] was 24 nM in each case.
Turning to `COc1cc(Nc2ncc3c(n2)-c2ccc(Cl)cc2C(c2c(F)cccc2OC)=NC3)ccc1C(=O)O`, the Activity entry in the assay with HeLa Kyoto is “Dose-dependent effect”.
On to `O=c1[nH]c2cccc(O)c2n1-c1nc2ccccc2[nH]1`, for which 15000 nM corresponded to half-maximal inhibition against Aurora kinase A [2] (IC50).
As for `CCc1ccc(/N=C2\S/C(=C\c3ccnc(NC(=O)CCN)c3)C(=O)N2C)cc1`, the figures for the IC50 (in assay [1]; against Aurora kinase A [2]) were 10000 nM and 190 nM, respectively. In addition, in the assay filed under Homo sapiens, the Ratio IC50 turned out to be 53.
As for `CCc1ccc(/N=C2\S/C(=C\c3ccnc(NC(=O)CCCC(=O)O)c3)C(=O)N2C)cc1`, the IC50 in assay [1] amounted to 1400 nM; against Aurora kinase A [2], 6.2 nM. Besides, in the assay filed under Homo sapiens, the Ratio IC50 came to 230.
In the case of `O=c1[nH]c2ccc(O)cc2n1-c1nc2ccccc2[nH]1`, 12000 nM corresponded to half-maximal inhibition at Aurora kinase A [2] (IC50).
Same read-out and setting: then `CCc1ccc(/N=C2\SC3(CC3c3ccnc(N)c3)C(=O)N2C)cc1` (racemic), with 76000 nM.
`CCc1ccc(/N=C2\S/C(=C\c3ccnc(Nc4ccc(C(=O)O)cc4)c3)C(=O)N2C)cc1`: the results for the IC50 (in assay [1]; against Aurora kinase A [2]) were 1540 nM and 6.2 nM, respectively. The Ratio IC50 in the assay listed under Homo sapiens was 250.
Consider `Cc1ccc2[nH]c(-n3c(=O)[nH]c4ccccc43)nc2c1`, for which the IC50 at Aurora kinase A [2] was 7800 nM.
`CCc1ccc(/N=C2\S/C(=C\c3ccncc3)C(=O)N2C)cc1` gave an IC50 against Aurora kinase A [2] of 390 nM.
Still for that read-out and setting: then `CCc1ccccc1/N=C1\S/C(=C\c2ccncc2)C(=O)N1C`, with 52000 nM; and `CCc1ccc(/N=C2\S/C(=C\c3ccnc(Nc4ccccn4)c3)C(=O)N2C)cc1`, with 220 nM.
For `COc1cc2c(Nc3ccc(NC(=O)c4ccccc4)cc3)ncnc2cc1OCCCN1CCOCC1`, the inhibition entry on Aurora kinase B [4] and on Aurora kinase B [5] was “Active” each time.
As to `CN1C(=O)/C(=C/c2ccncc2)S/C1=N\c1ccc(C(F)(F)F)cc1`, the midpoint of inhibition against Aurora kinase A [2], the IC50, lay at 370 nM.
With `CCc1ccc(/N=C2\S/C(=C\c3ccnc(Nc4ccc(-c5nnn[nH]5)cc4)c3)C(=O)N2C)cc1`, the IC50 in assay [1] stood at 830 nM; against Aurora kinase A [2], 25 nM. The Ratio IC50 in the assay listed under Homo sapiens was 33.
With `CNC(=O)c1ccc2[nH]c(=O)n(-c3nc4ccccc4[nH]3)c2c1`, the IC50 against Aurora kinase A [2] is 11000 nM.
On the same count and under the same terms, then `O=c1[nH]c2cc(Cl)ccc2n1-c1nc2ccccc2[nH]1`, with greater than 200000 nM.
On to `CCc1ccc(/N=C2\S/C(=C\c3ccnc(NC(=O)CCC(=O)O)c3)C(=O)N2C)cc1`, for which the 50% inhibitory concentration (IC50) in assay [1] worked out at 1700 nM; against Aurora kinase A [2], 4 nM. In the assay listed under Homo sapiens, the Ratio IC50 is 415.
Consider `CCc1cccc(/N=C2\S/C(=C\c3ccncc3)C(=O)N2C)c1`, for which the 50% inhibitory concentration (IC50) at Aurora kinase A [2] was found to be 4900 nM.
Same read-out and setting: then `CCc1ccc(/N=C2\S/C(=C\c3ccncc3)C(=O)N2CC)cc1`, with 380 nM.

Usually IC50 stands for the concentration that gives 50% inhibition.
